TWEAK Fn14 block: blocks TWEAK-Fn14 interaction in a reporter cell assay. TWEAK-stimulated Fn14 reporter cells, luciferase luminescence, 8 h. inhibition, % at 10 µM. 360,000 compounds, 2% hits. AID 1159606; in the data active means inhibition above about 50%
LGR2 inh: blocks bursicon-induced cAMP signaling via Drosophila LGR2 | HEK293 LGR2, CRE-luciferase, bursicon-stimulated, 4 h | AID 720647 | 380,000 compounds, 0.35% hits | inhibition, % at 9.99 µM;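 active means drop in luminescence signal, shown as inhibition above about 50% in the replicate tests, limit read from the data, passing the limit was not always enough; inconclusive means probably only some replicates passing the limit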;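 further: agonist challenge used bursicon conditioned medium at about half maximal strength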
CaV13 ICDI inh: Primary screen for inhibitors of IQ motif and Ca2+-dependent inactivation inhibitor domain binding in CACNA1D, Förster resonance energy transfer in living cells, …; HEK cells, CFP/YFP FRET ICDI-IQ, plate reader, 10 min; percent FRET-ratio fall versus neutral wells; inhibition, % at 12.3 µM; 340,000 compounds, 0.098% hits; AID 743397;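 active means mean replicate inhibition of at least 30% and at least 1% of replicates passing that level; inconclusive means only one of the two criteria is met; inactive means neither criterion is met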
XiGFP reactiv: activators of X-chromosome reactivation in mouse fibroblasts; 360,000 compounds, 0.055% hits; XiGFP mouse fibroblasts, % GFP-positive cells imaging, 3 d; cells co-treated with 5-aza-dC sensitizer; scaled so ellipticine positive control = 100%; AID 743238; activation, % at 7.58 µM;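 active means mean normalized replicate activation at least 10% and every replicate at or above 10%; inconclusive means only one of the two criteria met; inactive means mean below 10% and not all replicates reach 10%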
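Material: XiGFP fibroblasts, SV40-immortalized; Buffer or medium: DMEM containing 5-aza-dC; Compound dosing: single point; Times: 3 days compound exposure.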
TROY signal inh: blocks TROY-dependent signaling in reporter cells | Q293 LMP1-TROYcd NF-kB luciferase reporter, 4 h | inhibition, % at 10 µM | 360,000 compounds, 0.98% hits | AID 1347056;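 active means compounds whose plate-normalised and pattern-corrected inhibition of the luciferase reporter signal at the single screening dose is 50% or more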
Large screens that a line does not name were inactive. A selection: hits, their analogues and other compounds. The true share with any hit is near 2%.

O=C(N/N=C\c1c(O)ccc2ccccc12)c1ccc(S(=O)(=O)N2CCCCC2)cc1	XiGFP reactiv 48
COc1ccc(NC(=O)N(C)C[C@@H]2OCCCC[C@@H](C)Oc3ccc(NS(=O)(=O)c4ccc(OC)cc4)cc3C(=O)N([C@@H](C)CO)C[C@H]2C)cc1	none (no result: TWEAK Fn14 block, CaV13 ICDI inh, TROY signal inh)
O=C(c1cc(COc2cccc3cnccc23)on1)N1CCC(c2ccccc2Cl)C1 (configuration not stated)	TROY signal inh 54.0
Fc1cccc(Cc2c(-c3ccco3)nc3c4ccccc4ccn23)c1	TWEAK Fn14 block 51
CO[C@@H]1CC[C@H]2CCOc3c(C#N)cccc3C(=O)N(C)C[C@@H](c3ccccc3)CC(=O)N(C)C[C@@H]1O2	none (no result: TWEAK Fn14 block, CaV13 ICDI inh, TROY signal inh)
CC(C)(C)c1ccc(-c2cc(C(=O)NNC(=O)Nc3ccccc3)c3ccccc3n2)cc1	none (no result: LGR2 inh, XiGFP reactiv)
O=C(C[C@@H]1CC[C@@H]2[C@H](COC[C@@H](O)CN2S(=O)(=O)c2cccc(F)c2)O1)Nc1ccccc1	none (no result: TWEAK Fn14 block, CaV13 ICDI inh, TROY signal inh)
COc1ccc(-c2cn3cc(C)ccc3n2)cc1OC	none (no result: LGR2 inh, XiGFP reactiv)
O=C(Nc1ccc(C(F)(F)F)cc1)N[C@H]1CC[C@@H](CCn2cc(C3(O)CCCC3)nn2)O[C@@H]1CO	none (no result: TWEAK Fn14 block, CaV13 ICDI inh, TROY signal inh)
O=C(ONC(=O)C1CCCCC1C(=O)NOC(=O)c1ccccc1)c1ccccc1 (configuration not stated)	TWEAK Fn14 block 51.0
O=C(Nc1ccccc1F)N1CC(=O)N2[C@H](CO)[C@@H](c3ccc(-c4cccnc4)cc3)[C@H]2C1	none (no result: TWEAK Fn14 block, CaV13 ICDI inh, TROY signal inh)
CC1CC(C)(C)Nc2ccc(OC(=O)c3ccco3)cc21 (configuration not stated)	TWEAK Fn14 block 89 (no result: LGR2 inh, XiGFP reactiv)
N/C(=N\OC(=O)COc1ccc(Br)cc1Cl)c1ccccn1	TWEAK Fn14 block 66, LGR2 inh inconclusive
COc1ccccc1CNC(=O)Cc1ccc(OC)c(OC)c1	TWEAK Fn14 block 67.6
COc1ccc(O)c(C(=O)CC(=O)c2ccc(F)cc2)c1	TWEAK Fn14 block 84.7, LGR2 inh 74.6 (no result: XiGFP reactiv)
CCc1ccc(OCC(=O)O/N=C(\N)c2ccccn2)cc1	none
COc1ccc(C(=O)/C=C/c2cc(OC)c(O)c(OC)c2)c(F)c1	TWEAK Fn14 block 56.5
COc1ccc(S(=O)(=O)N[C@@H]2CC[C@H](CC(=O)N3CCC(Cc4ccccc4)CC3)O[C@H]2CO)cc1	none (no result: TWEAK Fn14 block, CaV13 ICDI inh, TROY signal inh)
CC(=O)Nc1cccc(-c2csc(Nc3ccccn3)n2)c1	TWEAK Fn14 block 58 (no result: LGR2 inh, XiGFP reactiv)
CCCNC(=O)N[C@H]1CC[C@H](CCn2cc(C3CC3)nn2)O[C@@H]1CO	none (no result: TWEAK Fn14 block, CaV13 ICDI inh, TROY signal inh)
CCOC(=O)c1cc(-c2ccccc2)sc1NC(=O)C(C)(C)C	TWEAK Fn14 block 96 (no result: LGR2 inh, CaV13 ICDI inh, XiGFP reactiv)
C[C@@H]1CN([C@@H](C)CO)C(=O)c2cc(-c3cccnc3)cnc2O[C@H]1CN(C)C	none (no result: TWEAK Fn14 block, CaV13 ICDI inh, TROY signal inh)
Cc1ccc2[nH]c(O)c(N=Nc3nc4ccccc4s3)c2c1	none
COc1ccc(/C=C2\SC(=S)N(CCC(=O)Nc3ccccc3C(=O)O)C2=O)cc1	none
CC(C)(C)c1ccc(C(=O)NCc2ccccc2)cc1	none
CCOC(=O)N1CCN(Cc2nc(N)nc(Nc3ccc(OC)cc3)n2)CC1	none (no result: XiGFP reactiv)
NC(=O)c1ccsc1NC(=O)c1ccc2c(c1)CCCC2	LGR2 inh 62.6
O=C(Nc1ccc(-c2ccccc2)cc1)[C@H]1[C@H](CO)[C@H]2Cn3c(cccc3=O)[C@@H]1N2Cc1ccncc1	none (no result: TWEAK Fn14 block, CaV13 ICDI inh, TROY signal inh)
C[C@H]1CN([C@@H](C)CO)S(=O)(=O)c2ccc(C#Cc3ccncc3)cc2O[C@H]1CN(C)C(=O)C1CCOCC1	none (no result: TWEAK Fn14 block, CaV13 ICDI inh, TROY signal inh)
Cn1ccnc1SCC(=O)c1cccc(Br)c1	none (no result: XiGFP reactiv)
Cc1ccc(C(=O)O/N=C(\N)c2nonc2N)cc1	TWEAK Fn14 block 55, LGR2 inh 78, TROY signal inh 66
Cc1ccccc1S(=O)(=O)NCC[C@@H]1CC[C@@H](NC(=O)C2CCCCC2)[C@H](CO)O1	none (no result: TWEAK Fn14 block, CaV13 ICDI inh, TROY signal inh)
O=C(Nc1ccon1)c1ccc(N2CCCCC2)c([N+](=O)[O-])c1	none
COc1ccc(OC)c(C(=O)/C=C/c2ccccc2C(F)(F)F)c1	TWEAK Fn14 block 59.2 (no result: LGR2 inh, XiGFP reactiv)
O=[N+]([O-])c1ccc(O)c(C=Nc2ccc3c(c2)OCCO3)c1	TWEAK Fn14 block 67, TROY signal inh 56
Cc1ccccc1NC(=O)/C=C/c1ccc([N+](=O)[O-])s1	TWEAK Fn14 block 95 (no result: LGR2 inh, CaV13 ICDI inh, XiGFP reactiv)
C/C(=N\OC(=O)c1ccc(C)cc1)c1sc(C)nc1C	none (no result: LGR2 inh, XiGFP reactiv)
COc1cccc(Nc2nc(NCC3CCCO3)c3ccccc3n2)c1 (configuration not stated)	TWEAK Fn14 block 88 (no result: LGR2 inh, XiGFP reactiv)
CC(=O)c1ccc(N2CCN(C(=O)c3ccc4c(=O)[nH]c5c(C(=O)NC6CCCC6)sc(=S)n5c4c3)CC2)cc1	none (no result: TWEAK Fn14 block, TROY signal inh)
CCOc1ccc(C(=O)O/N=C(\N)c2ccccn2)cc1	TWEAK Fn14 block 103, LGR2 inh 103, TROY signal inh 87
CC1Cc2cc(/C(O)=C3/C(=O)C(=O)N(Cc4ccco4)C3c3cccs3)ccc2O1 (configuration not stated)	TWEAK Fn14 block 66, TROY signal inh 65 (no result: LGR2 inh, CaV13 ICDI inh, XiGFP reactiv)
CN(c1ncnc(N)c1[N+](=O)[O-])C1CCS(=O)(=O)C1 (configuration not stated)	none
CC(=O)c1ccc(NC(=S)Nc2ccc(N3CCOCC3)cc2)cc1	TROY signal inh 51
CC(C)(C)c1ccc(C(=O)NNc2cc(N3CCCCC3)nc(N3CCCCC3)n2)cc1	none (no result: LGR2 inh, XiGFP reactiv)
O=C(c1cnc2ccc3ccccc3c2c1)c1cc(F)ccc1O	TWEAK Fn14 block 64
Cc1ccc(C(=O)O/N=C(\N)c2ccccn2)cc1C	TWEAK Fn14 block 99, LGR2 inh 98, TROY signal inh 81
CN(C)c1ccc2c(c1)[C@H]1C[C@H](CC(=O)NC3CCCC3)O[C@H](CO)[C@H]1O2	none (no result: TWEAK Fn14 block, CaV13 ICDI inh, TROY signal inh)
c1ccc(-c2cc3n(c2)CCc2ccccc2-3)cc1	TWEAK Fn14 block 83.2, LGR2 inh 65.7 (no result: XiGFP reactiv)
COc1ccc(-c2ccc3n(c2=O)C[C@H]2[C@H](CO)[C@@H](C(=O)N(C)C)[C@@H]3N2Cc2ccncc2)cc1	none (no result: TWEAK Fn14 block, CaV13 ICDI inh, TROY signal inh)
COc1ccc(C=NNc2nc3ccccc3s2)cc1	TWEAK Fn14 block 78, LGR2 inh 78, TROY signal inh 57
C[C@@H]1CN([C@@H](C)CO)C(=O)Cc2cc(NC(=O)CCN3CCOCC3)ccc2O[C@H]1CN(C)Cc1ccc(-c2ccccc2)cc1	none (no result: TWEAK Fn14 block, CaV13 ICDI inh, TROY signal inh)
Cc1cccc(OCc2nnc(SCc3nc4ccccc4c(=O)[nH]3)o2)c1	none (no result: LGR2 inh, XiGFP reactiv)
CC(C)(C)c1ccc(C(=O)NCCc2ccccc2)cc1	TWEAK Fn14 block 58.9
O=C(Oc1ccc2ccccc2c1)c1ccco1	none (no result: LGR2 inh, XiGFP reactiv)
CC(C)(C)c1ccc(/C=N/NC(=O)c2ccccn2)cc1	TWEAK Fn14 block 71, LGR2 inh 86, TROY signal inh 52
CC(=O)c1cccc(NC(=O)/C=C/c2ccc([N+](=O)[O-])s2)c1	TWEAK Fn14 block 84
Cc1ccc(C(=O)NCc2ccccn2)cc1NC1=NC2CS(=O)(=O)CC2S1 (configuration not stated)	XiGFP reactiv 22.4
CCCNC(=O)[C@@H]1[C@@H](CO)[C@@H]2Cn3c(ccc(C4=CCCC4)c3=O)[C@@H]2N1CCC	none (no result: TWEAK Fn14 block, CaV13 ICDI inh, TROY signal inh)
COc1ccc(C=CC(=O)c2c(OC)cc(OC)c(OC)c2O)cc1	TWEAK Fn14 block 67.9

From PubChem BioAssay
